Assay results from ChEMBL document CHEMBL1128250, “Structure-activity studies of 2,3,4,4a,5,9b-hexahydroindeno[1,2-c]pyridines as antispermatogenic agents for male contraception” (1995).

Assays:
Mus musculus [1] = assay: Effect on left testes body weight a single oral dose of 3 mg/kg was given and the change after 1 h of dosing was observed.; assay type: functional, Testis
In short: (§1)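 Male CD-1 outbred Swiss albino mice, single oral gavage in acetate buffer pH 5 (10 mL/kg), 3, 10 or 30 mg/kg, plus vehicle control. Killed on day 1, 3 or 14 after dosing (times are days, not hours). Testes removed, right and left weighed separately, sectioned for histology and scored on a 0–6 spermatogenic index. Body weight change recorded. Mean ± SEM, n = 5; p < 0.05 versus control.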

Mus musculus [2] = assay: tested for its effect on spermatogenic index 3 days after single oral dose (1 mg/kg); assay type: functional
In short: (§2)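 Male CD-1 (ICR)BR outbred Swiss albino mice, 5/dose, single oral gavage dose (10 mL/kg) on day 0 in acetate buffer pH 5 or Tween-20-based vehicle; killed 72 h later. Testis cross-sections scored histologically on a 0–6 spermatogenic index (Sertoli only to >100 late spermatids/tubule). Reported as % reduction versus vehicle control; Dunnett's one-tailed t-test.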

Mus musculus [3] = assay: tested for its effect on spermatogenic index 3 days after single oral dose (3 mg/kg); assay type: functional; in short: as §2
Mus musculus [4] = assay: tested for its effect on testes weight 3 days after single sub cutaneous dose (10 mg/kg); assay type: functional, Testis
In short: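 CD-1 male mice, 5/dose, injected subcutaneously once (10 mL/kg) on day 0 in ethanol/Tween-20/water (3:7:90); vehicle and positive controls included. Killed by CO2 after 72 h; testes weighed and sectioned, with histology scored as a 0–6 spermatogenic index. Both read-outs given as % reduction from control; Dunnett's one-tailed t-test.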

Mus musculus [5] = assay: Effect on change in body weight single oral dose of 3 mg/kg was given and the change after 14 hr of dosing was observed.; assay type: functional; in short: as §1
Mus musculus [6] = assay: Effect on left testes weight single oral dose of 30 mg/kg was given and the change after 3 hr of dosing was observed.; assay type: functional, Testis; in short: as §1
Mus musculus [7] = assay: Effect on right testes weight asingle oral dose of 3 mg/kg was given and the change after 14 hr of dosing was observed.; assay type: functional, Testis; in short: as §1
Mus musculus [8] = assay: Effect on right testes weight single oral dose of 10 mg/kg was given and the change after 1 hr of dosing was observed.; assay type: functional, Testis; in short: as §1
Mus musculus [9] = assay: Effect on right testes weight single oral dose of 10 mg/kg was given and the change after 3 hr of dosing was observed.; assay type: functional, Testis; in short: as §1
Mus musculus [10] = assay: Tested for its effect on spermatogenic index 3 days after single oral dose (10 mg/kg); assay type: functional
In short: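 Male CD-1 (ICR) mice, 7 weeks old on arrival, 5 per dose, single gavage of 10 mL/kg on day 0. Vehicle was 0.15 M acetate buffer pH 5, ethanol/Tween-20/water 3:7:90, or 1% Tween-20. Mice were killed with CO2 at 72 h and testes weighed and scored for spermatogenic index (0–6 scale). Results are % reduction versus the vehicle control. Dunnett's one-tailed t-test.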

Mus musculus [11] = assay: Tested for its effect on spermatogenic index 3 days after single oral dose (90 mg/kg); assay type: functional
In short: (§3)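 CD-1 outbred Swiss albino male mice, 5 per dose, single gavage on day 0 at 10 mL/kg. Vehicle was 0.15 M acetate buffer pH 5, ethanol/Tween-20/water (3:7:90), or 1% Tween-20 in water. CO2 euthanasia 72 h later. Testes weighed and histologically scored (spermatogenic index 0–6). Values are % reduction versus the assay's vehicle control. Positive control was 30 mg/kg of the parent compound. Significance by Dunnett's one-tailed t-test, p < 0.05.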

Mus musculus [12] = assay: Tested for its effect on spermatogenic index 3 days after single oral dose (90 mg/kg),; assay type: functional; in short: as §3
Mus musculus [13] = assay: Effect on right spermatogenic index single oral dose of 10 mg/kg was given and the change after 3 hr of dosing was observed.; assay type: functional; in short: as §1
Mus musculus [14] = assay: Effect on spermatogenic index single oral dose of 3 mg/kg was given and the change after 3 hr of dosing was observed.; assay type: functional; in short: as §1
Mus musculus [15] = assay: Tested for its effect on mouse testes weight 3 days after single oral dose (1 mg/kg); assay type: functional, Testis; in short: as §3
Mus musculus [16] = assay: tested for its effect on testes weight 3 days after single oral dose (30 mg/kg); assay type: functional, Testis
In short: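 Male CD-1 (ICR)BR outbred Swiss albino mice, 5/dose, given one oral gavage dose (10 mL/kg) on day 0 in 0.15 M acetate buffer pH 5, ethanol/Tween-20/water (3:7:90), or 1% Tween-20 in water; vehicle and positive-control groups in each assay. Killed by CO2 72 h later; testes weighed. Expressed as % reduction versus vehicle control; Dunnett's one-tailed t-test.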

CCN1CC[C@H]2[C@H](c3ccc(C)cc3)c3cc(C)ccc3[C@H]2C1.Cl
Testes weight (Mus musculus [1]): 96.9 mg
Reduction (Mus musculus [2]): 59%
Reduction (Mus musculus [3]): 31%
Reduction (Mus musculus [4]): 12%
Change in body weight (Mus musculus [5]): 3.62 g
Testes weight (Mus musculus [6]): 78.2 mg
Testes weight (Mus musculus [7]): 126.5 mg
Spermatogenic index (Mus musculus [8]): 4
Testes weight (Mus musculus [8]): 88.2 mg
Spermatogenic index (Mus musculus [9]): 5.1
Testes weight (Mus musculus [9]): 112.3 mg
Reduction (Mus musculus [10]): 31%
Reduction (Mus musculus [11]): -9%
Reduction (Mus musculus [12]): 5%
Spermatogenic index (Mus musculus [13]): 3.5
Spermatogenic index (Mus musculus [14]): 5.8
Reduction (Mus musculus [15]): 11%
Reduction (Mus musculus [16]): 43%
